Reference: ChEMBL document CHEMBL4610063, “Mangiferin: A promising natural xanthone from Mangifera indica for the control of acyclovir - resistant herpes simplex virus 1 infection” (Bioorg Med Chem, 2020)
Calls of active or inactive are those of the source. The rule behind the calls is not given here.

Columns and labels:
Format in all cases: functional, organism-based
[1] = system: Human alphaherpesvirus 1; assay: Antiviral activity against ACV-sensitive Herpes simplex virus 1 KOS infected in female Balb/c mouse assessed as reduction in ulcerated lesion at 50 mg/g applied topically as cream formulation 5 times a day at 3 hrs interval for 10 days measured on day 3 to day 5 post infection; conditions: strain KOS
Procedure, shortened: (§1)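 Balb/c mice (5 weeks, 22–27 g; six per group, sexes tested separately) had the right mid-flank depilated under i.p. anaesthesia and needle-scarified 24 h later. They were inoculated with 70 μL HSV-1 KOS (10^5 PFU/mL). From 4 h post-infection, O/W emulsion with 0.7% w/w mangiferin or ACV cream (50 mg/g) was applied topically 5 times daily for 10 days. Lesions were scored daily.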

[2] = system: Human alphaherpesvirus 1; assay: Antiviral activity against ACV-sensitive Herpes simplex virus 1 KOS infected in male Balb/c mouse assessed as reduction in ulcerated lesion at 50 mg/g applied topically as cream formulation 5 times a day at 3 hrs interval for 10 days measured on day 2 post infection; conditions: strain KOS; procedure, shortened: as §1
[3] = system: Human alphaherpesvirus 1; assay: Antiviral activity against ACV-sensitive Herpes simplex virus 1 KOS infected in male Balb/c mouse assessed as reduction in ulcerated lesion at 50 mg/g applied topically as cream formulation 5 times a day at 3 hrs interval for 10 days measured on day 7 post infection; conditions: strain KOS; procedure, shortened: as §1
[4] = system: Human alphaherpesvirus 1; assay: Antiviral activity against ACV-resistant Herpes simplex virus 1 AR-29 infected in female Balb/c mouse assessed as reduction in skin lesion at 50 mg/g applied topically as cream formulation 5 times a day at 3 hrs interval for 10 days
Procedure, shortened: (§2)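 Balb/c mice, 5 weeks old, six per group. Right mid-flank depilated under i.p. anaesthesia, needle-scarified 24 h later and inoculated with 70 μL HSV-1 AR-29 (10^5 PFU/mL). Topical 0.7% w/w O/W emulsion or ACV cream (50 mg/g) starts 4 h post-infection, 5 times daily for 10 days. Lesions are scored daily.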

[5] = system: Human alphaherpesvirus 1; assay: Antiviral activity against ACV-resistant Herpes simplex virus 1 AR-29 infected in female Balb/c mouse assessed as reduction in zosteriform lesion at 50 mg/g applied topically as cream formulation 5 times a day at 3 hrs interval for 10 days measured on day 7 post infection; procedure, shortened: as §2
[6] = system: Human alphaherpesvirus 1; assay: Antiviral activity against ACV-resistant Herpes simplex virus 1 AR-29 infected in male Balb/c mouse assessed as reduction in ulcerated lesion at 50 mg/g applied topically as cream formulation 5 times a day at 3 hrs interval for 10 days measured on day 5 post infection; procedure, shortened: as §2
[7] = system: Human alphaherpesvirus 1; assay: Antiviral activity against ACV-resistant Herpes simplex virus 1 AR-29 infected in male Balb/c mouse assessed as reduction in zosteriform lesion at 50 mg/g applied topically as cream formulation 5 times a day at 3 hrs interval for 10 days measured on day 5 post infection; procedure, shortened: as §2

Nc1nc2c(ncn2COCCO)c(=O)[nH]1
Activity [1]: inactive
Activity [2]: inactive
Activity [3]: Active
Activity [4]: inactive
Activity [5]: Active
Activity [6]: inactive
Activity [7]: inactive
